Source: PMC4232461 (Nature chemical biology, 2014)
Where a SMILES comes first, the peptide text is derived from it. The star is where a group is joined. Cbz = O=C(OCc1ccccc1)*

Biological target: Her3 (Homo sapiens, UniProt P21860)
Assay: Western blot of Her3 level in PC9 GR4 cells
Format: cell-based
Details: combination with TX2-121-1 (0.5 μM), 116-9e 1.0 μM, 17-AAG 0.1 μM
Method in brief: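 Serum-starved PC9 GR4 cells were treated with test compounds, then stimulated for 30 min with 100 ng/ml NRG. Cells were lysed in Tris/NaCl/EDTA/1% NP-40 buffer with phosphatase and protease inhibitors, and protein was normalised by BCA. Lysates were resolved on 4–12% SDS-PAGE and PVDF blots were probed for p-Her3, Her3, p-Akt (Ser473), Akt, p-Erk1/2 (Thr202/Tyr204) and Erk1/2.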

Sequence of Her3 (P21860 20-1342): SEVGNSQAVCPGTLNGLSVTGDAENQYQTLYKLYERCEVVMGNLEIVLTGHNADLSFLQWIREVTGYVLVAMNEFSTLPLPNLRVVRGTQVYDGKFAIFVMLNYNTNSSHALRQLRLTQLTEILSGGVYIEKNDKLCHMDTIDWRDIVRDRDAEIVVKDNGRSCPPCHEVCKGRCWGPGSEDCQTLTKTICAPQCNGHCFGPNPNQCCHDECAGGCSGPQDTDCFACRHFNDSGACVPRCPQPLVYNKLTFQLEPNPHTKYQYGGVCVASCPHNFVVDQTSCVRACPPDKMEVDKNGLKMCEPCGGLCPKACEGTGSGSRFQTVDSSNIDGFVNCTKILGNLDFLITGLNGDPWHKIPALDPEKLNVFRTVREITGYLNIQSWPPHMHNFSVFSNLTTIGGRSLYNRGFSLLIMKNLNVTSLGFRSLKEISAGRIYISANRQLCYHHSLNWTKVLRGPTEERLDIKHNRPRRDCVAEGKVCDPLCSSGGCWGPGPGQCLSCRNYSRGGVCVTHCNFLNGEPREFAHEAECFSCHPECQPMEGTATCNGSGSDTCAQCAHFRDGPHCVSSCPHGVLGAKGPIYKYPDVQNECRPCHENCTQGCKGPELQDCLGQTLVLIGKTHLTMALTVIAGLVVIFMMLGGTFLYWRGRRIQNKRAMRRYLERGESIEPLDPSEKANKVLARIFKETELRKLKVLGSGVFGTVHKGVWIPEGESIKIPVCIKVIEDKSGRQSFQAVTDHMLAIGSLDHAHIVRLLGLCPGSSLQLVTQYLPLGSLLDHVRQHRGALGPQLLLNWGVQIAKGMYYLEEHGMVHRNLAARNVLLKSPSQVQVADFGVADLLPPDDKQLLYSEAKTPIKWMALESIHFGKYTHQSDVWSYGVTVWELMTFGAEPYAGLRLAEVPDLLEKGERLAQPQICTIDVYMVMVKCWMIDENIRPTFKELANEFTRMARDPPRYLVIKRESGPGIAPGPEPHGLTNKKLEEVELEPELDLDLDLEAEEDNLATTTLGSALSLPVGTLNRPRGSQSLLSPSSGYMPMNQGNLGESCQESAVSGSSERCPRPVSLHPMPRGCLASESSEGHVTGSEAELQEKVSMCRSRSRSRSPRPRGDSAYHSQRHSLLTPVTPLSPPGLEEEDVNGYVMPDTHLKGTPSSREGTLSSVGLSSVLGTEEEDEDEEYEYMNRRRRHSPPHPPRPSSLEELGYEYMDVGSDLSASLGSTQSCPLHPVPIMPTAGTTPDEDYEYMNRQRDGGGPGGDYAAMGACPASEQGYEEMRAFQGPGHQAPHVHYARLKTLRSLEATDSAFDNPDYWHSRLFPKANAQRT

## CC1=C(C(=O)OCc2ccccc2)C(c2ccc(-c3ccccc3)cc2)NC(=O)N1CCCCCC(=O)O (stereo not drawn) [116-9e, 4-[1,1′-biphenyl]-4-yl-3,4-dihydro-6-methyl-2-oxo-5-[(phenylmethoxy)carbonyl]-1(2H)-pyrimidinehexanoic acid]
  effect on TX2-121-1 induced Her3 degradation: enhanced degradation of Her3

## C=CCNC1=C2C[C@@H](C)C[C@H](OC)[C@H](O)[C@@H](C)/C=C(\C)[C@H](OC(N)=O)[C@@H](OC)/C=C\C=C(/C)C(=O)NC(=CC1=O)C2=O [17-AAG, 17-N-allylamino-17-demethoxygeldanamycin]
  effect on TX2-121-1 induced Her3 degradation: enhanced degradation of Her3

## CC(C)C[C@@H](C=O)NC(=O)[C@H](CC(C)C)NC(=O)[C@H](CC(C)C)NC(=O)OCc1ccccc1 [MG132] (Cbz-Leu-Leu-Leu-aldehyde)
  effect on TX2-121-1 induced Her3 degradation: diminished
